Assay results from the EternaBench riboswitch data.

Key:
MS2 coat protein [1] = assay: apparent Kd, MS2 coat protein; higher = weaker binding; RNA-MaP array; tryptophan 2.4 mM where present
Summary of the method: (§1)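 Designs were transcribed by stalled E. coli RNA polymerase on Illumina sequencing-chip clusters. They were titrated with SNAP-549-labelled MS2 coat protein from 0.7 or 1.5 nM, doubling to 3 µM, without and then with constant ligand. Buffer: 100 mM Tris-HCl pH 7.5, 80 mM KCl, 4 mM MgCl2, BSA, DTT, yeast tRNA, Tween-20. Green signal was normalised to red-channel RNA signal and control-cluster median Fmax. Apparent Kd is the median of filtered per-cluster binding-curve fits.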

MS2 coat protein [2] = assay: apparent Kd, MS2 coat protein; higher = weaker binding; RNA-MaP array; theophylline 2 mM where present; settings: designed as: ON switch for theophylline
Summary of the method: as §1

[3] = designed as: ON switch for tryptophan, no ligand
[4] = ligand present: tryptophan, designed as: ON switch for tryptophan
[5] = designed as: OFF switch for tryptophan, no ligand
[6] = ligand present: tryptophan, designed as: OFF switch for tryptophan

Sequence | apparent Kd (MS2 coat protein [1]; [3]) [nM] | apparent Kd (MS2 coat protein [1]; [4]) [nM] | apparent Kd (MS2 coat protein [1]; [5]) [nM] | apparent Kd (MS2 coat protein [1]; [6]) [nM] | other results
CUAGAUGGAAACGUCUGGACGCACAAGCGACGAGGACCGGUACGGCCGCCACUCGAAGAGUGGUGGACAUGAGGAUCACCCAUGU | 53.8 | 39.2 | – | – | –
AGUUUAGACACGGCCGCCACUCGUGACAGAUUUAGCAGUGGUCAACAUGAGGAUCACCCAUGUCUGAGGACCGGGUGUUGAGUUU | – | – | 177 | 631 | –
AACAUGAGGAUCACCCAUGUGUCCUCGAAACGAGGACCGGUACGGCCGCCACUCGAAAGGUGUUGACGAAAAGUCAGCACCAAAA | – | – | 302 | 930 | –
UAUCGAGGUACAUGAGGAUCACCCAUGUAUCGAGGACCGGUACGGCCGCCACUCGAUAAUGGCGGAUCGUUAGUCCUCUUCGAUA | – | – | 10.7 | 11.4 | –
CUGCUACAUACGGCCGCCACUUUAAACAUGAGGAUCACCCAUGUACGGAAGGGUGGUAAAUGUUAAAGGACCGGGUAUGUAGCAA | – | – | 176 | 45.1 | –
UCUUUUUUCUUUUCUUCUUUCGGUUCUUUUCGAGGACCGGUACGGCCGCCACUCGAAACAUGAGGAUCACCCAUGUUUUGGUUUU | – | – | 11.9 | 17.5 | –
UUUAAAUAGACGGCCGCCACUGGAAUUAAUACAUGAGGAUCACCCAUGUAGAGAGAAUAAUAAUACAGGACCGGGUCUUCAUGAA | 31.4 | 12.5 | – | – | –
AAAUUAUAGGCGGCCGCCACUAGAGUUAGGCUUAUGUACUGGGUAACAUGAGGAUCACCCAUGUAUAGGACCGGGCCAUAAUAAA | 53.5 | 52.6 | – | – | –
GACCCAUGAGUUGCAAAAGCUCAUGGGUCGCGAGGACCGGUACGGCCGCCACUCGGCUGUACAUGAGGAUCACCCAUGUCAGGGU | 371 | 529 | – | – | –
CGAGUAAGAACAAUCGAAUAACGGUUUUCGCGAGGACCGGUACGGCCGCCACUCGUGUGAUAUAACACAUGAGGAUCACCCAUGU | 26.3 | 24.4 | – | – | –
UCCUGCAGAGCGGCCGCCACUGUGUUGCGUGAGGAUGACCCAACAUGAGGAUCACCCAUGUUGUUUAGGACCGGGCUUGCCUCGA | – | – | 13.4 | 12.3 | –
UGCUAGUGAUCGGCCGCCACUGGCACCUUGAGGAUCCUGCUAAAGUACAUGAGGAUCACCCAUGUCAGGACCGGGAUCAUCAGUG | – | – | 10.4 | 10.5 | –
GGGUGGUAGGCGGCCGCCACUGAUUUUUAUUUAUAGAUGACAUGAGGAUCACCCAUGUAGAUAUGCAGGACCGGGCCUGUUGUUU | 19.3 | 17.8 | – | – | –
AUAAUGAGUGGUGGAUAGGUGAUCCUCUUACGAGGACCGGUACGGCCGCCACUCGAUAACAUGAGGAUCACCCAUGUAAUAAUAA | – | – | 15.7 | 49.9 | –
CCUCAAUAGACGGCCGCCACUGAAACAUGCGGAUACAUGAGGAUCACCCAUGUGGGUGUGUUACGCAGGACCGGGUCAAGACCCG | 345 | 480 | – | – | –
UCGAAUGCGGCGGCCGCCACUCGCGGAUAACGAUAGCUUAACAUGAGGAUCACCCAUGUGUCAUGGAGGACCGGGCCCAUACCGU | 22.7 | 21.1 | – | – | –
AAAGAUCGGAAACGAUCGGCGGCUUGGGCGCGAGGACCGGUACGGCCGCCACUCGGGAAACAUGAGGAUCACCCAUGUUGCUAGC | – | – | 13.7 | 15.2 | –
AGACUUCGCAUAGGAAAACUAUGUGAAGUCCGAGGACCGGUACGGCCGCCACUCGUCCUCAACAUGAGGAUCACCCAUGUAAUAA | – | – | 21.5 | 27.3 | –
UAAACUACACAUGAGGAUCACCCAUGUGGCCGAGGACCGGUACGGCCGCCACUCGUGUGUUAAUAAAAGAACCGCAAAGUUCUUU | 277 | 75.9 | – | – | –
ACCUCAUAGGCGGCCGCCACUGUAAUGACUACGUCAAACAUGAGGAUCACCCAUGUAGUCAAUCACAGGACCGGGUCAUGGGUAG | 39.1 | 23.9 | – | – | –

Sequence | apparent Kd (MS2 coat protein [1]; [3]) [nM] | apparent Kd (MS2 coat protein [1]; [4]) [nM] | apparent Kd (MS2 coat protein [1]; [5]) [nM] | apparent Kd (MS2 coat protein [1]; [6]) [nM] | other results
CCUCAAUCGUCGGCCGCCACUGGAUCAUGCGGAUACAUGAGGAUCACCCAUGUGGGUGUGGUACGCAGGACCGGGACAAGACCCG | 340 | 244 | – | – | –
AAACAUGAGGAUCACCCAUGUAUACUUAGACGAGGACCGGUACGGCCGCCACUCGAACUUCAAGAUUUGGCGGAAAAUGUAUGUA | – | – | 11.3 | 12.9 | –
UACUUGCUGACGGCCGCCACUAGAACAUGAGGAUCACCCAUGUAAGUGGUUGGUUCAUGGGUGACUAGGACCGGGUCAGCAAGAU | – | – | 32.3 | 37.3 | –
CCAUAAGUACCGGUCCUCAGAUCCUCAUGACGAGGACCGGUACGGCCGCCACUCGAAACAUGAGGAUCACCCAUGUAAUAAUAUC | – | – | 30.6 | 24.6 | –
CGACACAUGAGGAUCACCCAUGUAAUGACGCGAGGACCGGUACGGCCGCCACUCGCAUGCCAAUGAGCGCAUGCGGCCUGGGUAU | – | – | 18.1 | 14.5 | –
AGCCGCGUUCUUUCUUUCUUUCUAGCGGCACGAGGACCGGUACGGCCGCCACUCGCCCACAUGAGGAUCACCCAUGUAGUGGGUG | – | – | 18.8 | 80.6 | –
UUAUAAGUACCGGUCCUCAGAUCCUCAUGACGAGGACCGGUACGGCCGCCACUCGAAACAUGAGGAUCACCCAUGUAAUAAUACC | – | – | 37.5 | 29.1 | –
GGAUUCAACUCGGCCGCCACUGGUGAUCCUAAUGUACAUGAGGAUCACCCAUGUACAUGAGAAUACAGGACCGGGAGAUAAGCAA | 19.4 | 13.9 | – | – | –
UAUAUAUAUCACGAACUGUGGUGUAUGUCCCGAGGACCGGUACGGCCGCCACUCGCGUGGUUCCACAUGAGGAUCACCCAUGUUG | – | – | 18.9 | 22.7 | –
AGCACUGUGACGGCCGCCACUACAUAUAGGGUGGUCAGGUUCAUAAUACAUGAGGAUCACCCAUGUAGGACCGGGUCUCAGUGCA | – | – | 12.5 | 14.4 | –
CUCAUCCACGCGGCCGCCACUAUAUUGUGGUGUGAAUGUGUCGUAAUACAUGAGGAUCACCCAUGUAGGACCGGGCGUGGAUGAG | – | – | 20.1 | 32.9 | –
GCUAGGUCAUCGGCCGCCACUAACGACGGUUCCAACAUGAGGAUCACCCAUGUGCCACAUGCGCAUAGGACCGGGAUGACCUAGC | 33 | 21 | – | – | –
AGAAUAUAGUCGGCCGCCACUCUUCAUACAUGAGGAUCACCCAUGUUUAAUUCUUGGAUAUUCUUGAGGACCGGGACAUAGGCAU | 18.4 | 16.8 | – | – | –
AUGGUCGACGAUCUGCGAAAAGCAGAUCGACGAGGACCGGUACGGCCGCCACUCGUGUUCAUUAAACAUGAGGAUCACCCAUGUA | 48.8 | 21.1 | – | – | –
AUAUAUACAUGAGGAUCACCCAUGUUAUUUCGAGGACCGGUACGGCCGCCACUCGAUAGAGUAGAAGUAACAUGUGUUAGUUGAU | 22.3 | 47 | – | – | –
UGCAUGAGGAUCGCCCGUGUCGAGCCGGUGCGAGGACCGGUACGGCCGCCACUCGAGACAUGAGGAUCACCCAUGUUGUGCGUGA | – | – | 56.5 | 91.4 | –
GUCCUAAGGUCGGCCGCCACUGUAGAGUGUGAGCCAUCACAUGAGGAUCACCCAUGUUGUUGCUAUAGGACCGGGAUUGUAGGAC | – | – | 12 | 16.4 | –
AUAAAAGGGUUAUAUAGAUUUAGGUCCAGUCGAGGACCGGUACGGCCGCCACUCGUACUGAAAUACAUGAGGAUCACCCAUGUUA | 21.8 | 22.7 | – | – | –
UGUCGGCGAAAGUUGGCGUGUCUUGCUGGUCGAGGACCGGUACGGCCGCCACUCGAUCCUUCGCACAUGAGGAUCACCCAUGUUG | 25.5 | 28.5 | – | – | –
GCACUACAUGAGGAUCACCCAUGUGCAGAUACCAGAGGUGUAUGCCUCCCUUGGCAGCUGCGUCGCUCUGGAAGCCUAUUGGUUU | – | – | – | – | apparent Kd (MS2 coat protein [2]; no ligand): 15.6 nM; apparent Kd (MS2 coat protein [2]; ligand present: theophylline): 20.9 nM
